Laboratory results published in ChEMBL document CHEMBL4689842, “EUbOPEN Chemogenomics Library wave 1” (2021).

Tested on: Fibroblast
Experiment: Multiplex assay against human fibroblast
Type: toxicity, cell-based
Summary of the method: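 Tubulin, mitochondrial-mass and membrane-permeability phenotypes are per cents of healthy-nucleus cells. Cells were gated by CellPathfinder machine learning into Hoechst high-intensity objects or normal cells, normal cells into healthy, pyknosed or fragmented nuclei, and pyknosed cells into mitotic or apoptotic. Before that, live cells stained at seeding with Hoechst33342, BioTracker Green Microtubule Cytoskeleton Dye, MitoTracker Red and Annexin V Alexa Fluor 680 were imaged on a CQ1 microscope at 37°C and 5% CO2 after compound addition.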

[1] = 12 h, 1 µM, compound concentration 1 uM, replicate 1
[2] = 12 h, 1 µM, compound concentration 1 uM, replicate 2
[3] = 12 h, 10 µM, compound concentration 10 uM, replicate 1
[4] = 12 h, 10 µM, compound concentration 10 uM, replicate 2
[5] = 24 h, 1 µM, compound concentration 1 uM, replicate 1
[6] = 24 h, 1 µM, compound concentration 1 uM, replicate 2
[7] = 24 h, 10 µM, compound concentration 10 uM, replicate 1
[8] = 24 h, 10 µM, compound concentration 10 uM, replicate 2
[9] = 48 h, 1 µM, compound concentration 1 uM, replicate 1
[10] = 48 h, 1 µM, compound concentration 1 uM, replicate 2
[11] = 48 h, 10 µM, compound concentration 10 uM, replicate 1
[12] = 48 h, 10 µM, compound concentration 10 uM, replicate 2

CC(C)(O)CNc1ncc(-c2ccnc(Nc3ccnc(Cl)c3)n2)c(CC2CC2)n1
Population Apoptotic (%) [1]: 59%
Population Fragmented Nuclei (%) [1]: 27%
Population Healthy Nuclei (%) [1]: 46%
Population Hoechst High Intensity Objects (%) [1]: 14%
Population Membrane Permeable-Phenotype (%) [1]: 35%
Population Mitochondria Different-Phenotype (%) [1]: 6%
Population Mitotic Cells (%) [1]: 40%
Population Normal (%) [1]: 85%
Population Pyknosed Nuclei (%) [1]: 25%
Population Tubulin-Different-Phenotype (%) [1]: 54%
Total Cell Count [1]: 121
Population Apoptotic (%) [2]: 9%
Population Fragmented Nuclei (%) [2]: 9%
Population Healthy Nuclei (%) [2]: 78%
Population Hoechst High Intensity Objects (%) [2]: 5%
Population Membrane Permeable-Phenotype (%) [2]: 5%
Population Mitochondria Different-Phenotype (%) [2]: 17%
Population Mitotic Cells (%) [2]: 90%
Population Normal (%) [2]: 94%
Population Pyknosed Nuclei (%) [2]: 12%
Population Tubulin-Different-Phenotype (%) [2]: 14%
Total Cell Count [2]: 97
Population Apoptotic (%) [3]: 58%
Population Fragmented Nuclei (%) [3]: 32%
Population Healthy Nuclei (%) [3]: 24%
Population Hoechst High Intensity Objects (%) [3]: 7%
Population Membrane Permeable-Phenotype (%) [3]: 18%
Population Mitochondria Different-Phenotype (%) [3]: 45%
Population Mitotic Cells (%) [3]: 41%
Population Normal (%) [3]: 92%
Population Pyknosed Nuclei (%) [3]: 43%
Population Tubulin-Different-Phenotype (%) [3]: 90%
Total Cell Count [3]: 97
Population Apoptotic (%) [4]: 15%
Population Fragmented Nuclei (%) [4]: 10%
Population Healthy Nuclei (%) [4]: 64%
Population Membrane Permeable-Phenotype (%) [4]: 28%
Population Mitochondria Different-Phenotype (%) [4]: 96%
Population Mitotic Cells (%) [4]: 84%
Population Pyknosed Nuclei (%) [4]: 26%
Population Tubulin-Different-Phenotype (%) [4]: 100%
Total Cell Count [4]: 93
Population Apoptotic (%) [5]: 53%
Population Fragmented Nuclei (%) [5]: 35%
Population Healthy Nuclei (%) [5]: 51%
Population Hoechst High Intensity Objects (%) [5]: 10%
Population Membrane Permeable-Phenotype (%) [5]: 31%
Population Mitochondria Different-Phenotype (%) [5]: 0%
Population Mitotic Cells (%) [5]: 46%
Population Normal (%) [5]: 90%
Population Pyknosed Nuclei (%) [5]: 12%
Population Tubulin-Different-Phenotype (%) [5]: 53%
Total Cell Count [5]: 130
Population Apoptotic (%) [6]: 20%
Population Fragmented Nuclei (%) [6]: 11%
Population Healthy Nuclei (%) [6]: 74%
Population Hoechst High Intensity Objects (%) [6]: 4%
Population Membrane Permeable-Phenotype (%) [6]: 10%
Population Mitochondria Different-Phenotype (%) [6]: 20%
Population Mitotic Cells (%) [6]: 80%
Population Normal (%) [6]: 95%
Population Pyknosed Nuclei (%) [6]: 15%
Population Tubulin-Different-Phenotype (%) [6]: 16%
Total Cell Count [6]: 136
Population Apoptotic (%) [7]: 63%
Population Fragmented Nuclei (%) [7]: 20%
Population Healthy Nuclei (%) [7]: 32%
Population Hoechst High Intensity Objects (%) [7]: 8%
Population Membrane Permeable-Phenotype (%) [7]: 28%
Population Mitochondria Different-Phenotype (%) [7]: 60%
Population Mitotic Cells (%) [7]: 36%
Population Normal (%) [7]: 91%
Population Pyknosed Nuclei (%) [7]: 47%
Population Tubulin-Different-Phenotype (%) [7]: 89%
Total Cell Count [7]: 95
Population Apoptotic (%) [8]: 47%
Population Fragmented Nuclei (%) [8]: 14%
Population Healthy Nuclei (%) [8]: 40%
Population Hoechst High Intensity Objects (%) [8]: 14%
Population Membrane Permeable-Phenotype (%) [8]: 47%
Population Mitochondria Different-Phenotype (%) [8]: 89%
Population Mitotic Cells (%) [8]: 52%
Population Normal (%) [8]: 85%
Population Pyknosed Nuclei (%) [8]: 44%
Population Tubulin-Different-Phenotype (%) [8]: 100%
Total Cell Count [8]: 105
Population Apoptotic (%) [9]: 100%
Population Fragmented Nuclei (%) [9]: 51%
Population Healthy Nuclei (%) [9]: 46%
Population Hoechst High Intensity Objects (%) [9]: 18%
Population Membrane Permeable-Phenotype (%) [9]: 27%
Population Mitochondria Different-Phenotype (%) [9]: 3%
Population Mitotic Cells (%) [9]: 0%
Population Normal (%) [9]: 81%
Population Tubulin-Different-Phenotype (%) [9]: 24%
Total Cell Count [9]: 143
Population Apoptotic (%) [10]: 50%
Population Fragmented Nuclei (%) [10]: 18%
Population Healthy Nuclei (%) [10]: 78%
Population Hoechst High Intensity Objects (%) [10]: 10%
Population Membrane Permeable-Phenotype (%) [10]: 22%
Population Mitochondria Different-Phenotype (%) [10]: 1%
Population Mitotic Cells (%) [10]: 50%
Population Normal (%) [10]: 89%
Population Pyknosed Nuclei (%) [10]: 2%
Population Tubulin-Different-Phenotype (%) [10]: 40%
Total Cell Count [10]: 84
Population Apoptotic (%) [11]: 54%
Population Fragmented Nuclei (%) [11]: 49%
Population Healthy Nuclei (%) [11]: 29%
Population Hoechst High Intensity Objects (%) [11]: 15%
Population Membrane Permeable-Phenotype (%) [11]: 12%
Population Mitochondria Different-Phenotype (%) [11]: 41%
Population Mitotic Cells (%) [11]: 45%
Population Normal (%) [11]: 84%
Population Pyknosed Nuclei (%) [11]: 21%
Population Tubulin-Different-Phenotype (%) [11]: 93%
Total Cell Count [11]: 123
Population Apoptotic (%) [12]: 29%
Population Fragmented Nuclei (%) [12]: 23%
Population Healthy Nuclei (%) [12]: 58%
Population Hoechst High Intensity Objects (%) [12]: 9%
Population Membrane Permeable-Phenotype (%) [12]: 7%
Population Mitochondria Different-Phenotype (%) [12]: 51%
Population Mitotic Cells (%) [12]: 70%
Population Normal (%) [12]: 90%
Population Pyknosed Nuclei (%) [12]: 17%
Population Tubulin-Different-Phenotype (%) [12]: 96%
Total Cell Count [12]: 106
